# Screens deposited in PubChem BioAssay by several laboratories.
# Rows were chosen to be rich in hits. Some 5.7% of all compounds tested hit in one or more screens of this group.
# Mdm2 MdmX PPI: human Mdm2/MdmX binding inhibition; inhibition, % at 8 µM; O15151+Q00987; actives 3% (n = 330,000); SaOS-2 split-luciferase Mdm2/MdmX complementation, luminescence;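 active = inhibition of at least 50% at 8 µM in the primary screen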
# Target sequence (O15151 whole entry, looked up): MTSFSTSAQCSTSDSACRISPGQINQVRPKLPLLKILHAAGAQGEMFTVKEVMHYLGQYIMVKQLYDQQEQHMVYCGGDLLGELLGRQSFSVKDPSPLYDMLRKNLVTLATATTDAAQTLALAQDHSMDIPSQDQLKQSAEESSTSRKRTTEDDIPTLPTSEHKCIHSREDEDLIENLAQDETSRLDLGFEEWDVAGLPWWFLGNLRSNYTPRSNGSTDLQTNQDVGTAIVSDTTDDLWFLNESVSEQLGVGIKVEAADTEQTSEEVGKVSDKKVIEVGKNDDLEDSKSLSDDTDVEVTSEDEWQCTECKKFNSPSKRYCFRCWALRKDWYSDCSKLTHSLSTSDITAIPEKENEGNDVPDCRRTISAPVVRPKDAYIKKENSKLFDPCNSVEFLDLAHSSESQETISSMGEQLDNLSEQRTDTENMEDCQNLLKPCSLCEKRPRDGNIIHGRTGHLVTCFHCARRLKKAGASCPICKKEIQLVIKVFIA
# Target sequence (Q00987 whole entry, looked up): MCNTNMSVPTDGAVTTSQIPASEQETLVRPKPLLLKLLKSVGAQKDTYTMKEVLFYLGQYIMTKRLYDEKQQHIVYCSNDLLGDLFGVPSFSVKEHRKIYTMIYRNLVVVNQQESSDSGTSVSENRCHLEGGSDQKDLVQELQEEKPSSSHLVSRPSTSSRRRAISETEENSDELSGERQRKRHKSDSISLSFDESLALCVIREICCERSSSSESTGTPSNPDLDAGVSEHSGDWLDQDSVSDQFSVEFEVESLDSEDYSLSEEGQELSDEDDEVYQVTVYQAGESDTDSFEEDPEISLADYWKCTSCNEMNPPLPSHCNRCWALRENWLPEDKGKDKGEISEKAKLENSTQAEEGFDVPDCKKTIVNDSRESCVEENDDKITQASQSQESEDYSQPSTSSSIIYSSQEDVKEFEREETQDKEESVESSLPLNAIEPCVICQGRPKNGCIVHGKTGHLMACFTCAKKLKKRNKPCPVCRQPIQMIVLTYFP
# T cruzi inh: blocks replication of Trypanosoma cruzi; T. cruzi beta-gal in NIH3T3, luminescence, 90 h; inhibition, % (concentration not given with the values); actives 1.4% (n = 300,000); AID 1885;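 active = mean inhibition across valid replicates above about 55%, limit read from the data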;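 note: signal also drops with host cell toxicity which is not excluded here; higher percent means less beta-gal luminescence so fewer parasites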
#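 Material: NIH/3T3 host cells with β-galactosidase reporter T. cruzi; Input: 5,000 host fibroblasts per well; Medium: DMEM, 2% fetal bovine serum; Compound: 50 nL DMSO compound solution per well; Schedule: 3 h host attachment, then at least 90 h co-culture; Detection: luminescent β-galactosidase signal after 60 min lysis.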
# SKKanGAS inh: blocks kanamycin growth of S. pyogenes SKKanGAS strain; BacTiter-Glo, 6 h; inhibition, % at 7.5 µM; actives 1.3% (n = 300,000);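 active = mean replicate score, as percent of positive control median, at least 50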;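 note: strain carries kanamycin resistance gene driven by streptokinase promoter and grows in 40 µg/ml kanamycin; loss of luminescence reflects streptokinase promoter inhibition or plain growth inhibition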
# Calb FLC: affects C. albicans growth with fluconazole; C. albicans CaCi-2 (fluconazole-resistant clinical isolate) + fluconazole, Alamar Blue growth, 48 h; growth inhibition, % (no concentration beside the values); actives 0.57% (n = 300,000);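 active = growth inhibition above about 58% in most replicates, limit read from the data, passing the limit was not always enough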;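 note: all wells also contain fluconazole at 8 µg/ml as a sub-toxic cotreatment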
# CSC inhib: cancer stem cell inhibition; actives 1.1% (n = 300,000); cancer stem cell-like cells viability, luminescence; inhibition, % at 7.5 µM; in the data active = inhibition above about 75%; tested in HMLE shEcad cells
# Beta cell apopt: blocks beta cell apoptosis; INS-1E cytokine-induced death, ATP luminescence, 48 h; percent of positive-control rescue, neutral wells zero; protection from apoptosis, % (no concentration beside the values); actives 0.8% (n = 300,000);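 active = Every replicate reaches about 75%, or at least half do and their mean reaches it too, limit read from the data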;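 note: higher means more ATP so stronger rescue from cytokine killing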
# A number is an active result; – = inactive; ? = inconclusive; · = no result given.
SMILES,Mdm2 MdmX PPI,T cruzi inh,SKKanGAS inh,Calb FLC,CSC inhib,Beta cell apopt
O=C(O)CN1C(=O)/C(=C\c2cc(Br)ccc2OCc2ccccc2Cl)SC1=S,–,–,95,–,97,–
COc1cc(/C=C/C(=O)Nc2cccnc2)cc(OC)c1OC,–,–,–,75.6,–,–
CC(C)C[C@H](NC(=O)c1[nH]cnc1C(=O)N[C@@H](C)C(=O)OC(C)(C)C)C(=O)OCc1ccccc1,–,–,73.1,–,–,–
CN1/C(=C\C=C(C#N)C#N)C(C)(C)c2ccccc21,–,–,–,–,–,–
COc1ccccc1Cn1c(=O)c2ccccc2n2c(SCc3csc(C)n3)nnc12,–,–,–,–,–,–
O=S(=O)(Nc1nccs1)c1ccc(Nc2nnc(-c3ccccc3)c3ccccc23)cc1,–,–,103,–,–,–
Cc1cc(C)cc(Oc2cc(NC(=O)c3cn(C)nc3C)cc([N+](=O)[O-])c2)c1,–,–,–,–,·,104.2
COc1ccc(-c2cc3nc(-c4ccccc4)cc(N4CCC(O)CC4)n3n2)cc1,–,–,–,–,·,–
O=C(c1cccc(S(=O)(=O)N2CCc3ccccc3C2)c1)N1CCN(c2ccc(O)cc2)CC1,–,–,–,–,156,–
CSc1ncc(CNc2cc([N+](=O)[O-])ccc2C)c(N)n1,–,–,–,–,–,–
CCCn1c(NC(=O)c2ccccc2)nc2ccccc21,–,–,69,–,–,–
CC(C)Nc1nc(NC(C)C)nc(N(C#N)CCOc2ccc(Cl)cc2Cl)n1,–,73,–,–,–,–
CC(C)c1ccc(COc2ccc(C(=O)N3CCOCC3)cc2)cc1,–,–,–,–,–,75.8
CC(=O)Nc1ccc(C(=O)OCc2ccccc2Cl)cc1,–,–,–,?,–,–
Cc1ccc(-c2cc(=O)c3cc(F)ccc3[nH]2)cc1,–,–,–,–,–,–
S=c1[nH]nc(-c2cc(-c3ccccc3)n[nH]2)n1/N=C/c1ccc(Cl)cc1,–,–,56,–,–,–
CCc1cc2cccc(C)c2nc1SCC(=O)N1CCN(C(=O)c2ccco2)CC1,–,–,–,–,–,–
COc1ccc(S(=O)(=O)N2CCC(C(=O)NCC3CCCCC3)CC2)cc1,–,–,–,–,–,–
Cc1ccc(NC2CCCN(C(=O)c3ccnc(Cl)c3)C2)cc1C (stereo unspecified),–,–,–,–,–,–
Cc1nn2c(COc3ccc(NC(=O)C(C)C)cc3)nnc2c2ccccc12,–,–,102,–,–,–
Cc1ccc(C(=O)OCC(=O)NC2CCCC2)cc1,–,–,–,–,·,·
COc1ccc(C2NCCc3c2[nH]c2ccccc32)cc1CSc1nc2ccccc2s1 (stereo unspecified),·,–,–,–,116,–
O=c1cc(N=Nc2ccc(Cl)cc2)[nH]c(=O)[nH]1,·,–,97.5,–,116.5,–
Cc1ccc(N/N=C/C=C/c2ccco2)cc1,–,73,–,–,–,·
N#Cc1c(-c2ccccc2)nc(SCc2cccc(Cl)c2)[nH]c1=O,–,–,?,–,107.4,–
SMILES,Mdm2 MdmX PPI,T cruzi inh,SKKanGAS inh,Calb FLC,CSC inhib,Beta cell apopt
Nc1ccccc1-c1nnn(CC(=O)Nc2ccc3c(c2)OCCO3)n1,–,–,–,–,·,·
CCOC(=O)C1(Cc2cccc(OC)c2)CCCN(Cc2cc(C(C)C)n[nH]2)C1 (stereo unspecified),–,–,–,–,–,–
Cn1c(CNC(=O)CNC(=O)c2ccc(F)cc2)cc(=O)n(C)c1=O,–,–,56.4,–,–,–
CC(=O)c1cccc(S(=O)(=O)Nc2cc(C(F)(F)F)ccc2N2CCOCC2)c1,–,·,·,·,·,·
CC(=O)Nc1ccc(/C=C/C(=O)c2ccc3c(c2)OCCO3)cc1,–,–,–,–,–,–
O=C(Nc1cc2c3c(c1)CC(=O)N3CCC2)C1CCCCC1,–,–,–,–,–,–
CCOC(=O)C[N+](C)(C)CCOC1CC2CCC1(C)C2(C)C (stereo unspecified),–,–,–,–,–,–
Cc1ccc2nc(N(CCCN(C)C)C(=O)c3cc4ccccc4oc3=O)sc2c1,–,60,–,–,·,–
COc1cccc(CN(C)C(=O)[C@@H](NC(=O)c2ccc(C)cc2)C(C)C)c1,–,–,–,·,–,–
Fc1cccc(-n2cc(-c3ccccc3)c3c(=S)nc[nH]c32)c1,–,–,83.6,101.3,–,–
O=C(COC(=O)c1ccc(Cl)nc1)Nc1cc(S(=O)(=O)N2CCOCC2)ccc1Cl,–,·,·,·,–,–
Cc1ccc(-c2csc(Cc3nc(-c4ccc5c(c4)CCC(=O)N5)cs3)n2)cc1,–,–,70.7,–,–,–
CCOc1ccc(CN2CCN(CC3=Cc4cccc(OC)c4OC3)CC2CCO)cc1 (stereo unspecified),–,56.4,–,–,–,–
Cc1csc(NC(=O)c2cc3ccccc3o2)n1,–,·,·,·,·,–
COc1ccc(NC(=O)c2nc[nH]c2C(=O)N[C@@H](CC(C)C)C(=O)OC(C)(C)C)cc1,–,–,75.5,–,133.0,–
O=C(Nc1ccc(Nc2ccncc2)cc1)c1ccc(Nc2ccnc3ccc([N+](=O)[O-])cc23)cc1[N+](=O)[O-],·,–,54,–,–,81
CC(C)(C)OC(=O)NCc1ccc(CNC(=O)c2[nH]cnc2C(=O)NC2CCN(C(=O)OC(C)(C)C)CC2)cc1,–,·,·,·,–,–
COCCn1c(SCC(=O)c2c(N)n(C3CC3)c(=O)[nH]c2=O)nnc1-c1cccc(C)c1,–,·,·,·,–,–
O=C(COC(=O)C1CCC1)NCc1ccccc1,–,–,–,–,–,–
Cc1cccc(OCC(=O)Nc2cccc(C(=O)Nc3ccccc3C(=O)O)c2)c1,–,–,–,–,–,–
COc1ccccc1CCNC(=O)c1cccc(S(=O)(=O)N2CCc3ccccc3C2)c1,–,·,·,·,·,–
Cc1c(C(=O)O)sc2ncn(C)c(=O)c12,–,–,–,–,–,–
Cc1ccc(-c2cc([C@H]3[C@@H]4C=CCC[C@@]4(C)C(=O)N3Cc3ccccc3)ccc2F)cc1,–,–,?,–,111,–
CC(C)c1nc(NCc2ccccc2)c(C#N)c2c1CCCC2,–,–,79,–,–,–
CC(C)(C)C(=O)Nc1ccc(C(=O)N/N=C/c2ccccc2OC(=O)c2ccc(Cl)cc2)cc1,–,–,–,–,–,103
COc1ccc(Cl)cc1S(=O)(=O)N1CCC(C(=O)NCc2ccccn2)CC1,–,–,–,–,–,·
C[C@@H]1CN([C@H](C)CO)C(=O)c2cc(NC(=O)Nc3ccc4c(c3)OCO4)ccc2O[C@H]1CN(C)Cc1ccncc1,–,·,·,·,–,–
